Reference: publication PMC8014925 (ACS Omega, 2021)

How the values were obtained:
estrogenic potency = conditions: cited from earlier work
arylsulfatase = assay: Arylsulfatase inhibition assay; format: biochemical, Helix pomatia; conditions: for type of inhibition of arylsulfatase: Lineweaver–Burk plot; for reversibility of inhibition of arylsulfatase: enzyme activity vs enzyme concentration at four inhibitor concentrations
β-glucuronidase = assay: β-Glucuronidase inhibition assay; format: biochemical, H. pomatia; conditions: for reversibility of inhibition of β-glucuronidase: enzyme activity vs enzyme concentration at four inhibitor concentrations
Method in brief: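 H. pomatia β-glucuronidase (type H-1), stock 10 U/mL in 0.5 M Tris-HCl pH 7.0. Incubated 1 h at 37 °C in 0.1 M phosphate buffer pH 7.0 with pNPG (5 mM stock) and test compound or water control. Stopped with 0.5 M NaOH; pNP read at 400 nm. Final H2O2 1–10,000 μM; NaClO and PAA 1–1000 μM. Triplicates; % inhibition relative to control without test compound.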

For CCCCC(CC)COC(=O)c1ccccc1C(=O)OCC(CC)CCCC (stereo not shown) [DEHP, di-2-(ethylhexyl) phthalate], the estrogenic potency (estrogenic potency) is listed as 10^–7.

With OO [H2O2, hydrogen peroxide] the “type of inhibition of arylsulfatase” value (arylsulfatase) was “competitive”, the “reversibility of inhibition of arylsulfatase” value (arylsulfatase) was “reversible” and the “inhibition of arylsulfatase under weak alkaline condition (in words)” value (arylsulfatase; pH 8) was “reduced inhibition”. The “differences in the inhibition of arylsulfatase across pH (in words)” value (arylsulfatase; pH range of 5–7) was “no significant differences” and the “inhibition on β-glucuronidase (in words)” value (β-glucuronidase; pH 7.0, tested 1-10,000 μM) was “no inhibition”.

In the case of CC(=O)OO [PAA, peracetic acid], the “type of inhibition of arylsulfatase” value (arylsulfatase) is reported as “noncompetitive”, the “reversibility of inhibition of arylsulfatase” value (arylsulfatase) is reported as “reversible” and the “inhibition of arylsulfatase at pH 8 (in words)” value (arylsulfatase; pH 8, concentration below 1 mM) is reported as “nearly no inhibition”. For the same compound, the “type of inhibition of β-glucuronidase” value (β-glucuronidase; Lineweaver–Burk plot) was “noncompetitive”, the “reversibility of inhibition of β-glucuronidase” value (β-glucuronidase) was “reversible” and the “maximum inhibition degree on β-glucuronidase” value (β-glucuronidase; pH 7.0, tested up to 1000 μM) was “about 60%”.

In the case of [Cd] [cadmium], the “estrogenic potency (in words)” value (estrogenic potency) is given as “no estrogenic potency at all”.

In the case of OCl [hypochlorite], the “reversibility of inhibition of arylsulfatase” value (arylsulfatase) is reported as “irreversible”, the IC50 (arylsulfatase; read-out: IC50 on arylsulfatase at pH 5.0, pH 5.0) is reported as 7.64 ± 0.61 µM and the “reversibility of inhibition of β-glucuronidase” value (β-glucuronidase) is reported as “irreversible”.
